# An excerpt weighted towards active compounds, which were near 2.6% of everything screened.
# Yeast growth inh – yeast BB579 growth reduction in restrictive medium; actives 0.51% (n = 140,000); inhibition, % at 10 µM; S. cerevisiae BB579 growth, OD615, 48 h;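 active = inhibition above a set limit, 3 SD over the mean compound inhibition, cut at about 44% in these data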
#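 System: DeaD yeast strain BB579; buffer or medium: CSMM-D dextrose restrictive medium; technique: OD at 615 nm; schedule: 4 h cell preincubation, 48 h compound exposure, 30 °C humidified; doses: single 10 µM dose; controls: amphotericin B 10 µg/mL, positive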
# Yeast lifespan up – yeast lifespan extension. actives 0.68% (n = 130,000). inhibition of the nicotinamide effect, % at 10 µM. S. cerevisiae growth with nicotinamide, OD615; deaD strain in restrictive glucose medium;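 active = inhibition above a set limit, placed 3 SD over the median of all compounds, cut at about 26% in these data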;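 also: 0% = nicotinamide-treated wells and 100% = cells grown without nicotinamide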
#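 Buffer or medium: CSMM-D glucose medium, restrictive; test system: modified budding yeast, DeaD strain; compound: single dose 10 µM compound, 0.25% DMSO; schedule: culture preincubation 4 h, compound exposure 48 h, both 30 °C; detection: optical density (absorbance) at 615 nm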
# RAM inhibit – inhibitors of the yeast RAM network | S. cerevisiae dse1pr::URA3 reporter, 5-FOA growth OD615, 2 d; analog-sensitive cbk1-as2 kinase mutant strain | inhibition, % at 50 µM | actives 1.8% (n = 190,000) | AID 868;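 active = inhibition above a set limit, 3 SD over mean compound inhibition, cut at about 8.4% in these data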;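 also: 0% = DMSO-only wells with no growth and 100% = 10 µM 1-NA-PP1 full growth; inhibition rescues growth on 5-FOA so higher OD means more RAM inhibition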
# An asterisk follows results filed as active; nt = not tested or not shown.
SMILES,Yeast growth inh,Yeast lifespan up,RAM inhibit
CC(=O)Oc1c(C(=O)c2nnc(C)o2)c(=O)n(C)c2ccccc12,19.0,54.3*,0.3
CC(C)(C)C(=O)Cn1c(=N)n(Cc2ccccc2Cl)c2ccccc21,-76.4,3.7,1.7
COc1cc2nc3c4ccccc4n(CC#N)c3nc2cc1OC,-18.1,-14.6,8.4*
Cc1cccc(NC(=S)NCCSc2ccc(Cl)cc2)c1,nt,nt,8.6*
CN(Cc1ccccc1)c1ncc(C=O)s1,nt,nt,3.8
COc1ccccc1CCNC(=O)CCSc1nc(-c2ccco2)cc(C(F)(F)F)n1,-17.6,nt,6.2
Cc1ccc(-c2nc(N)c3c(-c4ccc(C)cc4)nn(C(C)(C)C)c3n2)cc1,-4.0,-4.2,1.1
CC1(C)C(=O)Nc2ccccc2N1C(=O)COC(=O)C1CCCCC1,-65.1,-7.5,2.4
O=S(=O)(NC1=NCCCCC1)c1ccc2ccccc2c1,-22.5,8.5,1.1
COc1cc(OC)cc(-c2nc3ccccc3c(=O)n2OC(=O)c2ccccc2C)c1,-11.6,61.1*,5.5
Cc1cccc(OCCn2cc(/C=N/NC(=O)c3ccncc3)c3ccccc32)c1,54.1*,-8.2,-0.4
CCOC(=O)c1ccc(CC2S/C(=C(\C#N)C(C)=O)NC2=O)cc1 (stereo unspecified),-55.2,19.7,0.6
COc1ccc(-c2nc(N3CCCCCC3)sc2C(=O)c2ccccc2)cc1,-49.8,1.1,7.2
CCOC(=O)c1cc(-c2ccc(Cl)cc2)nc2c1c(C)nn2CCC#N,-5.0,-8.2,6.3
CC(C)(C)C(=O)/C(=C/c1cccc([N+](=O)[O-])c1)n1cncn1,4.2,56.1*,-0.8
Cc1cc(C)cc(N(CC(=O)NCc2ccc3c(c2)OCO3)C(=O)CCC(=O)Nc2ccccn2)c1,-24.9,-2.2,4.1
Cn1c(=O)cc(OCC(=O)NCc2cccs2)c2ccccc21,nt,nt,2.1
N#Cc1nc(COc2ccccc2)oc1N1CCOCC1,-25.1,-6.9,1.0
O=C(COC(=O)c1ccc(S(=O)(=O)N2CCCC2)cc1)NCc1cccs1,nt,nt,4.5
c1ccc(-c2nnc3n2N=C(c2ccc4c(c2)OCO4)CS3)nc1,-55.2,-3.0,9.2*
Cc1c(C(=O)O)sc2nc(SCC(=O)Nc3ccc(S(=O)(=O)NC(C)(C)C)cc3)[nH]c(=O)c12,nt,nt,8.5*
Cc1cc(C)c(N=Cc2c(O)n(-c3nccs3)c(=O)c3ccccc23)c(C)c1,-33.2,18.6,3.3
CC(=O)c1c(C)oc2c1C(=O)c1ccccc1C2=O,62.5*,-7.0,0.0
CCOC(CCn1c(SCc2cccc([N+](=O)[O-])c2)nc2ccccc2c1=O)OCC,-61.0,12.5,10.8*
CCOC(=O)c1cc2c(ccn2C)n1Cc1ccc(Cl)cc1,nt,nt,1.4
SMILES,Yeast growth inh,Yeast lifespan up,RAM inhibit
[2H]c1c([2H])c([2H])c(C(=O)c2sc(N3CCCCCC3)nc2-c2ccccc2)c([2H])c1[2H],-12.2,3.7,8.8*
COc1ccc(-c2csc(NC(=O)CSc3n[nH]c(N)n3)n2)cc1,nt,nt,4.4
Cc1ccc(-c2nn3cnnc3c3ccccc23)cc1C,nt,nt,2.2
Oc1ccc(NCc2cccc(OCc3ccc(F)cc3)c2)cc1,nt,nt,-0.6
CCOc1ccc(-c2noc(-c3ccncc3)n2)cc1OCC,-15.2,-15.2,1.2
O=[N+]([O-])c1cccc(N/N=C/c2cccc3ccccc23)c1,-6.3,-1.9,7.0
O=C(OCn1ncc(Cl)c(Cl)c1=O)c1cccc(C(F)(F)F)c1,62.0*,-13.0,3.1
CCNC(=O)Nc1ccc(-n2nc(C)c(C(=O)OCC)c2C)nc1,nt,nt,2.6
Cc1[nH]c2ccccc2c1C(=O)C(=O)N1CCN(C(=O)c2ccco2)CC1,nt,nt,1.6
COc1ccc([N+](=O)[O-])cc1NC(=O)c1ccccc1N(C)S(C)(=O)=O,nt,nt,4.3
CCCCN(C(=O)Cn1nnc2ccccc21)C(C(=O)NCCOC)c1cccs1 (stereo unspecified),-41.7,nt,0.8
O=C(O)c1ccc(NC(=S)NC(=O)c2ccc(-c3ccccc3)cc2)cc1,nt,nt,0.6
S=c1[nH]nc(COc2ccc(Cl)cc2)n1Cc1ccco1,nt,nt,2.5
CCOC(=O)c1cc2c(ccn2C)n1Cc1ccc(C#N)cc1,nt,nt,10.4*
COc1ccc(CNC(=O)COC(=O)c2ccccn2)cc1,nt,nt,1.7
Cc1onc(-c2ccccc2)c1C(=O)NC(=S)NNC(=O)c1ccc(O)cc1O,80.1*,0.1,1.1
COc1ccc(OC)c(C(=O)COC(=O)c2c(OC)cccc2OC)c1,-29.7,-11.2,0.6
COc1ccc(C(=O)CSc2nnc(C(CO)NC(=O)c3ccc(OC)cc3)n2C)cc1 (stereo unspecified),-20.2,-10.6,10.7*
c1ccc(-c2nnc3sc(-c4ccncc4)nn23)cc1,2.2,-12.4,-0.3
CC(=O)OC(C(=O)NCc1ccco1)c1ccncc1 (stereo unspecified),-10.2,-8.6,1.1
O=C(Cn1[nH]c(=O)c2ccccc2c1=O)Nc1ccc(-c2nnc3n2CCCCC3)cc1,-14.3,-12.3,1.5
Cc1ccc(C2(CCNCc3ccc(N(C)C)cc3)CCOC(C(C)C)C2)cc1 (stereo unspecified),nt,nt,0.2
CCOC(=O)C(C)Sc1ccc2nnc(CCNS(=O)(=O)c3ccccc3)n2n1 (stereo unspecified),nt,nt,0.1
N/C(Cc1ccc(Cl)cc1Cl)=N\OC(=O)c1cccs1,100.4*,-19.2,-0.8
CC(=O)NC1=C(C#N)C(c2ccccc2)c2c(ccc3ccccc23)O1 (stereo unspecified),-19.4,-8.5,2.1
SMILES,Yeast growth inh,Yeast lifespan up,RAM inhibit
NNC(=O)c1ccc(N2CCCCCC2)c([N+](=O)[O-])c1,nt,nt,0.8
S=C(NCc1ccco1)N1CCC(c2nc3ccccc3o2)CC1,nt,nt,2.1
COc1ccc(-c2ccnc3c(C(=O)O)cnn23)cc1,nt,nt,-1.2
COc1ccc(Cl)cc1NC(=S)NCc1ccco1,-25.2,-12.9,-0.5
C(=N\Nc1nc(Nc2ccccc2)nc(N2CCCCC2)n1)/c1ccco1,nt,nt,-1.7
Cc1cccc(NC(=O)CSc2nnc(-c3cnccn3)n2Cc2ccco2)c1,-17.2,-16.4,9.9*
CN(CC(=O)NCc1ccccn1)S(=O)(=O)c1ccc2ccccc2c1,nt,nt,1.7
CC(C)C(=O)N1CCN(c2nc(-c3ccc(Cl)cc3)cs2)CC1,nt,nt,-0.8
COc1ccc(OCCOC(=O)c2nc3nccc(C)n3n2)cc1,nt,nt,2.4
Cc1ccc(/C=C/S(=O)(=O)NCc2ccc(F)cc2)cc1,nt,nt,3.5
COc1ccc(CCn2c(C(C)C)nc3c(c(=O)c4ccccc4n3C)c2=O)cc1,-33.6,27.4*,8.9*
COc1ccccc1NC(=O)N1CCC(c2nc3ccccc3o2)CC1,nt,nt,0.5
O=C1OCCC1Sc1nnc(-c2ccc(F)cc2)n1Cc1ccccc1 (stereo unspecified),-8.6,5.4,-0.1
CN(C)S(=O)(=O)c1ccc(N2CCCC2)c(C(=O)NCc2ccc(Cl)cc2)c1,3.2,-18.8,-1.1
CNc1ccccc1C(=O)OCC(=O)c1ccc(F)cc1,nt,nt,-1.1
Cc1ccc(C(=O)COc2ccccc2-c2ccccc2)cc1,-3.2,-5.4,0.2
COc1ccc(-c2[nH]ncc2-c2ccc(Cl)cc2)c(O)c1,73.4*,-36.9,-1.9
CCOC(=O)c1sc(NC(=O)Nc2cccc(Cl)c2)cc1C,-54.1,3.2,9.0*
O=C(COC(=O)c1cc([N+](=O)[O-])ccc1NCCO)c1ccccc1,10.1,-2.4,3.0
Cc1cccc(N2CCN(C(=O)Cc3ccc(-n4c(=O)[nH]c5ccsc5c4=O)cc3)CC2C)c1 (stereo unspecified),-6.9,2.0,1.4
CC1CCCN(C(=S)Nc2ccc(Nc3ccccc3)cc2)C1 (stereo unspecified),nt,nt,9.3*
O=C(CSc1ccc2c(c1)OCCO2)Nc1ncc(Cl)cc1Cl,-71.3,-9.2,0.3
